Laboratory results taken from ChEMBL document CHEMBL4346709, “Design and Optimization Leading to an Orally Active TTK Protein Kinase Inhibitor with Robust Single Agent Efficacy” (J Med Chem, 2019).
The source made the active and inactive calls. No cut-off for these calls is given here.

Key:
[1] = tested on: CAL-51; assay: Induction of apoptosis in human CAL51 cells xenografted in CB17 SCID mouse assessed as activation of cleaved caspase-3 at 10 mg/kg, po measured after 1 to 48 hrs by MSD electrochemiluminescent immunoassay relative to control; type: functional
Method in brief: (§1)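 CB17 SCID mice bearing CAL-51 tumours of 300-500 mm3 given compound orally. At preset time points the mice were euthanised and the tumours dissected and snap-frozen in liquid nitrogen. pHH3 Ser10 or cleaved caspase measured by MSD electrochemiluminescent immunoassay kit. Data are mean ± SEM.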

[2] = tested on: CAL-51; assay: Antitumor activity against human CAL51 cells xenografted in CB17 SCID mouse assessed as tumor growth inhibition at 60 mg/kg, po administered every seven days for 16 days and measured twice per week up to 31 days by caliper method relative to control; type: functional; settings: CAL-51, po, read-out: TGI
Method in brief: (§2)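 Female CB17 SCID mice, 6-8 weeks old, inoculated subcutaneously with 2×10^6 CAL-51 cells. Oral dosing once weekly (QW) at 30-120 mg/kg, or 30 mg/kg BID QW, for 16 days, against vehicle control. Tumour long and short axes measured twice weekly by digital caliper; volume = width² × length/2. Values are TGI; data are mean ± SEM.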

[3] = target: T1, Leukocyte tyrosine kinase receptor (Homo sapiens, UniProt P29376); assay: Inhibition of recombinant human GST-tagged LTK cytoplasmic domain (450 to 864 residues) expressed in baculovirus expression system by Z'-LYTE assay
T1 sequence (P29376 whole entry, the tested form may be a part): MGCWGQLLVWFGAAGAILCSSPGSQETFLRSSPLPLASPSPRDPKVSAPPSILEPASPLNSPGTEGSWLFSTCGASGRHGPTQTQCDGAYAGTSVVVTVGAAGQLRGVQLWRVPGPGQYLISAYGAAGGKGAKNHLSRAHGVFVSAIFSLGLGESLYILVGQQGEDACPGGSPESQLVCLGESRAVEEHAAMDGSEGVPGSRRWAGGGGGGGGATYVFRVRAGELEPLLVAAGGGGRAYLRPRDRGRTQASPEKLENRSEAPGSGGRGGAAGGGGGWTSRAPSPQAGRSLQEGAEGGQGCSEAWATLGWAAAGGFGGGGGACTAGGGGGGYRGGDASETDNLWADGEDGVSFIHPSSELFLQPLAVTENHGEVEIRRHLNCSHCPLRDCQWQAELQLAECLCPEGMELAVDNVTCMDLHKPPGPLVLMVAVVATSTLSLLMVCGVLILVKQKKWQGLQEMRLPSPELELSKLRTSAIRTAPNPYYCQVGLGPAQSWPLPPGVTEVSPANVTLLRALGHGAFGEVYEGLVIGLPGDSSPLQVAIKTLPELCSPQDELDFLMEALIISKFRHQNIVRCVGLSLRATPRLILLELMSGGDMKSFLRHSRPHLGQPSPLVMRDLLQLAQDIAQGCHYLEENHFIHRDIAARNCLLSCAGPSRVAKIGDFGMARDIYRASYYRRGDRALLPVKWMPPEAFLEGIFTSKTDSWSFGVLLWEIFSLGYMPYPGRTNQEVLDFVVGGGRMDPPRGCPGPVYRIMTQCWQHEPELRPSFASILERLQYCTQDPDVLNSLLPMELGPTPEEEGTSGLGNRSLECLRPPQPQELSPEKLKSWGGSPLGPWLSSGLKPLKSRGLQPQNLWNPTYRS

[4] = target: T1, Leukocyte tyrosine kinase receptor; assay: Inhibition of recombinant human GST-tagged LTK cytoplasmic domain (450 to 864 residues) expressed in baculovirus expression system at 3 uM by Z'-LYTE assay relative to control
Method in brief: (§3)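 Kinase selectivity panel: single-point assessment at 3 µM, n=1.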

[5] = target: T2, Dual specificity tyrosine-phosphorylation-regulated kinase 3 (Homo sapiens) (UniProt O43781); assay: Inhibition of recombinant human full length GST-tagged DYRK3 expressed in baculovirus expression system at 3 uM by Z'-LYTE assay relative to control; method in brief: as §3
T2 sequence (whole entry): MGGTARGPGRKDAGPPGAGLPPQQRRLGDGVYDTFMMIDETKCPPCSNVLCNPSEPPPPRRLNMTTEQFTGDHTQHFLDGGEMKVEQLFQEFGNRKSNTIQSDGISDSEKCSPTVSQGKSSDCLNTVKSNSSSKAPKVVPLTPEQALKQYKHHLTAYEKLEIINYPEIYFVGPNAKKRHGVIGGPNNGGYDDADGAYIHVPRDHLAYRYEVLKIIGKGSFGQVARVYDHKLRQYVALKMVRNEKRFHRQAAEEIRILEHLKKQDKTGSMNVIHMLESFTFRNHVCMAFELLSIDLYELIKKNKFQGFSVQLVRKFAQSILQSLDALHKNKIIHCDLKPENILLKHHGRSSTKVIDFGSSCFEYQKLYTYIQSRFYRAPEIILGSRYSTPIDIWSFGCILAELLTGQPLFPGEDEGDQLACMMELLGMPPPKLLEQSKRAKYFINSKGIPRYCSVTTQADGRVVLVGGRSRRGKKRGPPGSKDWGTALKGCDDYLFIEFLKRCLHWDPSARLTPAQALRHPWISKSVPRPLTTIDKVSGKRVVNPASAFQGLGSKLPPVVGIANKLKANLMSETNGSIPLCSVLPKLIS

[6] = tested on: CAL-51; assay: Antitumor activity against human CAL51 cells xenografted in CB17 SCID mouse assessed as tumor growth inhibition at 30 mg/kg, po […] for 16 days and measured twice per week up to 31 days by caliper method relative to control; type: functional; settings: CAL-51, po, read-out: TGI; method in brief: as §2
[7] = tested on: Mus musculus; assay: Inhibition of mitosis in human CAL51 cells xenografted in CB17 SCID mouse assessed reduction in pHH3 ser10 level at 30 mg/kg, po administered as single dose measured after 1 hr by MSD electrochemiluminescent immunoassay; type: functional, organism-based; method in brief: as §1
[8] = target: Mitogen-activated protein kinase 10 (Homo sapiens, UniProt P53779); assay: Inhibition of recombinant human full length N-terminal GST-tagged JNK3 expressed in baculovirus expression system by Z'-LYTE assay
Chain of Mitogen-activated protein kinase 10 (P53779 whole entry): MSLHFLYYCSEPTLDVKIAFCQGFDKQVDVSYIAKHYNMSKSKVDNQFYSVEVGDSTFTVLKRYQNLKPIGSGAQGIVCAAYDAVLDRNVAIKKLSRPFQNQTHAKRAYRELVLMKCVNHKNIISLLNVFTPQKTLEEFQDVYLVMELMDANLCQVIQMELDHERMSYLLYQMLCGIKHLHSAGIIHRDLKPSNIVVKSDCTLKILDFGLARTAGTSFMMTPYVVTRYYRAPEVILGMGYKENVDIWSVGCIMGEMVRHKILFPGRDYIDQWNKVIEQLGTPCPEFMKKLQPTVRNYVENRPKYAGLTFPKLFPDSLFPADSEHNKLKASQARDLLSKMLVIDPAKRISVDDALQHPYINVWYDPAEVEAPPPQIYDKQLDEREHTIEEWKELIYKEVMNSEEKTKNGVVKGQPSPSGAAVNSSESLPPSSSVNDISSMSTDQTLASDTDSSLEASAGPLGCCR

[9] = target: Mitogen-activated protein kinase 9 (Homo sapiens, UniProt P45984); assay: Inhibition of recombinant human full length His-tagged JNK2 expressed in baculovirus expression system at 3 uM by Z'-LYTE assay relative to control; method in brief: as §3
Chain of Mitogen-activated protein kinase 9 (P45984 whole entry, looked up): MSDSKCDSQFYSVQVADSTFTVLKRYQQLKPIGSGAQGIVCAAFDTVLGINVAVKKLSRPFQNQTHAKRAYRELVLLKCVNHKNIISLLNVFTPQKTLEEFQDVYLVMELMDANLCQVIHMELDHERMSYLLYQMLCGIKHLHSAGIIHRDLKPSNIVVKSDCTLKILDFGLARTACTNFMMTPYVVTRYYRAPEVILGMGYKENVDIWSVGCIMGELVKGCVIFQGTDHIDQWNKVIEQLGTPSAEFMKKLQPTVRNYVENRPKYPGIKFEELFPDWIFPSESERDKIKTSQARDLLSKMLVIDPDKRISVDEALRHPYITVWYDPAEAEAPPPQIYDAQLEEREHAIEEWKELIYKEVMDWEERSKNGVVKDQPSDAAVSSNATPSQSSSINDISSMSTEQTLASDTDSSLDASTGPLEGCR

[10] = target: T3, Mitogen-activated protein kinase 8 (Homo sapiens, UniProt P45983); assay: Inhibition of recombinant human full length His-tagged JNK1 expressed in baculovirus expression system at 3 uM by Z'-LYTE assay relative to control; method in brief: as §3
T3 sequence (P45983 whole entry): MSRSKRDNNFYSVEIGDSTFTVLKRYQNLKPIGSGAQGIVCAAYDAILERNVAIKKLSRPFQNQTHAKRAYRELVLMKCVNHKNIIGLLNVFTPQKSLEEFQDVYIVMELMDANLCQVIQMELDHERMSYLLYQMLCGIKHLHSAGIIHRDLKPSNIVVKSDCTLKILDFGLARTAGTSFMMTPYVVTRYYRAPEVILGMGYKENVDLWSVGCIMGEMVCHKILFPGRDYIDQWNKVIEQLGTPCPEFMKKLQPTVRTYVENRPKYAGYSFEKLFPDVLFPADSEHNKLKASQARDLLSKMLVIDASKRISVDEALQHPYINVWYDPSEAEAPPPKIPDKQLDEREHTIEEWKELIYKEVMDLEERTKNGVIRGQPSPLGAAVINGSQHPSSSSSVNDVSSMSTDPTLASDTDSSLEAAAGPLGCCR

[11] = AUC in CB17 SCID mouse at 30 mg/kg, po; type: ADME, organism-based; settings: in vivo
Method in brief: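 Oral PK in SCID mice at 30 mg/kg. Compound is formulated either in CMCT (0.5% CMC/0.25% tween-80) or in 5% TPGS, 10% captisol, 50 mM citrate buffer, depending on compound. Cmax and AUC are measured.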

[12] = target: T3, Mitogen-activated protein kinase 8; assay: Inhibition of recombinant human full length His-tagged JNK1 expressed in baculovirus expression system by Z'-LYTE assay
[13] = tested on: CAL-51; assay: Antitumor activity against human CAL51 cells xenografted in CB17 SCID mouse assessed as tumor growth inhibition at 30 mg/kg, po administered every seven days for 16 days and measured twice per week up to 31 days by caliper method relative to control; type: functional; settings: CAL-51, po, read-out: TGI; method in brief: as §2
[14] = species: Homo sapiens; assay: Selectivity ratio of IC50 for recombinant human full length His-tagged JNK1 expressed in baculovirus expression system to IC50 for inhibition of Kinase Tracer 236 binding to recombinant human full-length GST-tagged TTk expressed in baculovirus expression system

Compound `C[C@@H](Oc1cc(C(=O)N(C)C)ccc1Nc1nc(O[C@H]2CC[C@@](C)(O)CC2)c2c(Cl)c[nH]c2n1)C(F)(F)F` has an Activity [1] of 159%, an inhibition in vivo at 60 mg/kg [2] of 65% and an IC50 [3] of 0.567 nM. It also gave an inhibition [4] of over 80%, an inhibition [5] of over 80% and an inhibition in vivo at 30 mg/kg [6] of 84%. For the same compound, the inhibition [7] was “Active”, the IC50 [8] was 0.107 nM and the inhibition [9] was over 80%. It also gave an inhibition [10] of over 80%, an AUC [11] of 22.5 µM·h and an IC50 [12] of 0.032 nM. For the same compound, the inhibition in vivo at 30 mg/kg [13] was 59% and the Ratio IC50 [14] was under 100.
